The text below walks through data of publication PMC8202272 (Pulmonary Circulation, 2021).

The subject of one data set is Male SD rats. Description: Drug plus three weeks hypoxia. The note with it: for Right ventricular systolic pressure (RVSP): 17.8 µg/h Alzet osmotic pump for 14 of 21 days of hypoxia; for RVH compared to the normal control group: 28 days post-hypoxia; for Induction of severe PAH: drug plus hypoxia, rats. The class given is in vivo, rat. Put shortly: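 Male SD rats got test compound 20 mg/kg SC once or 17.8 μg/h by osmotic minipump, then 3 weeks at FiO2 10% and 14 or 28 days normoxia; untreated normoxic rats as controls. Under isoflurane, RV pressure by sternotomy catheter; RV free wall, IVS, LV weighed. Lungs perfused with 10% formalin, H&E 8 μm sections, lumen/media area ratio, ≥20 arterioles/section. RV Picro-Sirius red staining.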

Data set [1] relates to human umbilical vein endothelial cell (HUVEC). The data set can be described thus: HUVEC proliferation assay. It counts as cell-based. The following applies: read-out: IC50 HUVECs proliferation.
A further data set addresses VEGFR2 kinase. The note with it: read-out: IC50 VEGFR2 kinase (reported); cited from earlier work.
The subject of the next data set is MRC5. Description: MRC5 proliferation assay. It counts as cell-based. The note with it: Homo sapiens, MRC5, read-out: IC50 MRC5 proliferation.
A short description of data set [2]: Pharmacokinetic studies in Sprague Dawley rats. It counts as in vivo. The note with it: rat, plasma.
The target in data set [3] is T1, bone morphogenic protein receptor type 2 (BMPR2) (Homo sapiens, UniProt Q13873).
T1 sequence (Q13873 27-1038): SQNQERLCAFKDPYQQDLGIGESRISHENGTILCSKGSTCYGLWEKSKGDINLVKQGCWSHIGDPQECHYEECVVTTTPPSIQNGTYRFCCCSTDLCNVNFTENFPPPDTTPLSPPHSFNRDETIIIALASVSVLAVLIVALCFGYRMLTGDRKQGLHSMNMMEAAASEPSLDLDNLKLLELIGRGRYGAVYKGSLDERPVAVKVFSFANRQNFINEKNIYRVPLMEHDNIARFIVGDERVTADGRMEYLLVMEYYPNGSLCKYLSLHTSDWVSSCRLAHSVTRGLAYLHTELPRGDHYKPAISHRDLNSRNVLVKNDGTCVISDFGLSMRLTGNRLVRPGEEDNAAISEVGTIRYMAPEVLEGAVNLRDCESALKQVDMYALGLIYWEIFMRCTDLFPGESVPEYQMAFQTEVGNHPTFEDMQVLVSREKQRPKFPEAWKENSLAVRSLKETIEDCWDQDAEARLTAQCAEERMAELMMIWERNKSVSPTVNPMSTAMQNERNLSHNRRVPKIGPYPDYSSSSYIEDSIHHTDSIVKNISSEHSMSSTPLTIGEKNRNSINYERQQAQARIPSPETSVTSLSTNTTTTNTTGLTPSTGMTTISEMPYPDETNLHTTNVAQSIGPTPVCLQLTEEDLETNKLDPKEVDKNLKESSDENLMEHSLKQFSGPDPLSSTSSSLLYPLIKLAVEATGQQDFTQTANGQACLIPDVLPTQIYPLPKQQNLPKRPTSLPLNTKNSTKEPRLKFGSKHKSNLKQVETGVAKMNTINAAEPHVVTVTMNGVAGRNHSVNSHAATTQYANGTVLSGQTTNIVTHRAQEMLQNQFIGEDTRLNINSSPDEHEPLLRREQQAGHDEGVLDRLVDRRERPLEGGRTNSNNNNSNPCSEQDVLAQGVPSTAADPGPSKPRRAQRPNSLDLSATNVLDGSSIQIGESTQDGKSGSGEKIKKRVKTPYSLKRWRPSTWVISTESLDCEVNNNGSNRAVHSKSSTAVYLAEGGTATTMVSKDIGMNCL
Description: KdELECT assay, inhibitor binding constant for BMPR2.

For another data set, the target named is VEGFR2 (Homo sapiens, UniProt P35968). Description: KINOMEscan Profiling against 468 human kinases: VEGFR2. The class given is binding. The following applies: 10,000 nM.
Setting [4] is: other: via an Alzet pump, 12 mg/kg.

VEGFR2, sequence (P35968 20-1356): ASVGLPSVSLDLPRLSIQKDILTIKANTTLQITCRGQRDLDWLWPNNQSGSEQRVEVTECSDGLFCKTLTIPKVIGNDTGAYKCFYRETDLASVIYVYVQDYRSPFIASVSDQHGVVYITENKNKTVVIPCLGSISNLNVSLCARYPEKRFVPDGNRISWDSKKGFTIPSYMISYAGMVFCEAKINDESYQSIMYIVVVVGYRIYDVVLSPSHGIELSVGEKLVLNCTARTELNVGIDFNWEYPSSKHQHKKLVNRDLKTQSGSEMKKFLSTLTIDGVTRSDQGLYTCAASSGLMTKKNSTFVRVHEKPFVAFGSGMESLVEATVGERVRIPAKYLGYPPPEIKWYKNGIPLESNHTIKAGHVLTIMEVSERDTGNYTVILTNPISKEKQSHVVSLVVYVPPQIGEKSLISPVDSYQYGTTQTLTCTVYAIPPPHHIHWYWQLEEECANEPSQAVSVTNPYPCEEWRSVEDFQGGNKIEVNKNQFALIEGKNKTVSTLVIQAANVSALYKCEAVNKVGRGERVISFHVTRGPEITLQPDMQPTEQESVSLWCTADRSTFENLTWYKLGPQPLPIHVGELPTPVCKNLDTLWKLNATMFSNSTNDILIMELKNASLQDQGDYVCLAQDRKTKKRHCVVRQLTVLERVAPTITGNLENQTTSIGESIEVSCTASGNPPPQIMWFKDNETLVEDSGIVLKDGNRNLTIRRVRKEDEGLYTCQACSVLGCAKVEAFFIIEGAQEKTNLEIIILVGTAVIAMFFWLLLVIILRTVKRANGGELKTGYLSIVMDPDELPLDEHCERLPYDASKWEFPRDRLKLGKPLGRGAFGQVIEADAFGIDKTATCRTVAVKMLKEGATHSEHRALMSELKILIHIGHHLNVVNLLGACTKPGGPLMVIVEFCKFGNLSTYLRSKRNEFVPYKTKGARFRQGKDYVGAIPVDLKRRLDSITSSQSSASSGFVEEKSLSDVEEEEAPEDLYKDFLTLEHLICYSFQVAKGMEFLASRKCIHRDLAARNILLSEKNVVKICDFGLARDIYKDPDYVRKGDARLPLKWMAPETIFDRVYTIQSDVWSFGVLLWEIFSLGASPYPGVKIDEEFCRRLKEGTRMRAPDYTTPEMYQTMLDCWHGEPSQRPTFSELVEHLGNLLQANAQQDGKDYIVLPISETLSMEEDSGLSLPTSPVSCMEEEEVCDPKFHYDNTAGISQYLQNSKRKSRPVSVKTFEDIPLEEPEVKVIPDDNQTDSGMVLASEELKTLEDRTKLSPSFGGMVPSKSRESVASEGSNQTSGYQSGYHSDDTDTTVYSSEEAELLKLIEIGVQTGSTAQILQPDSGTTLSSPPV

For `COc1cc2nccc(Oc3ccc(NC(=O)C4(C(=O)Nc5ccc(F)cc5)CC4)cc3)c2cc1OC` [Cabozantinib, cabozantinib], the “Right ventricular systolic pressure (RVSP)” value with Male SD rats (14 days after removal from hypoxia, mean ± SEM) turned out to be 40.0 ± 3.1 mmHg; in the data set on Male SD rats (28 days after removal from hypoxia, mean ± SEM) it was 27.9 ± 1.9 mmHg. Besides, the “RVH by Fulton's Index (RV/(LV + IVS))” value in the data set on Male SD rats (14 days post-hypoxia, Cabo = SC + Alzet groups, mean ± SEM) amounted to 0.36 ± 0.02. Besides, the “RVH compared to the normal control group” value with Male SD rats is “no significant difference”. Moreover, the “Induction of severe PAH” value in the data set with Male SD rats is recorded as “did not induce severe PAH”. For the same compound, the IC50 in data set [1] was 4.9 nM; at VEGFR2 kinase, 0.035 nM; with MRC5, 549 nM. The AUC(0-t) stood at 16800 ng·h/mL in data set [2] (setting [4]) and 27500 ng·h/mL in data set [2] (sc, 20 mg/kg). The Cmax in data set [2] (setting [4]) came out at 238 ± 83 ng/mL; in data set [2] (sc, 20 mg/kg) it was 1620 ± 103 ng/mL. For the same compound, the half-life in data set [2] (setting [4]) was 43 ± 8 h; in data set [2] (sc, 20 mg/kg), 25.7 ± 10.8 h. Besides, in data set [3], the equilibrium dissociation constant (Kd) is more than 10000 nM.

For the compound `Cc1cc(C)c(/C=C2\C(=O)Nc3ccccc32)[nH]1` [SU5416], in the data set on Male SD rats, the “RVH compared to the normal control group” value is “significantly increased” and the “Induction of severe PAH” value was “induced severe PAH”. Further, the “RV fibrosis (Picro-Sirius red, qualitative)” value in the data set with Male SD rats (days 14 and 28 after removal from hypoxia, SU5416H vs CaboH groups) is reported as “increase in RV fibrosis”. Further, in data set [1], the IC50 came out at 330 nM. The IC50 in the data set on MRC5 came out at 11700 nM. Further, the “Activity against VEGFR2 in kinome screen” value at VEGFR2 is “potent”. In data set [2] (sc, 20 mg/kg), this compound had an exposure AUC(0-t) of 12.6 ± 2 ng·h/mL, a Cmax of 4.97 ± 2.3 ng/mL and a half-life of 5 ± 4.7 h.
